# Most compounds without a hit are left out; they make up all but 4.1% or so of the library.
# KCNQ1 pot: potentiators or activators of KCNQ1 channel, primary screen, cell-based, thallium flux, high-throughput. Potassium voltage-gated channel subfamily KQT member 1 (Homo sapiens), P51787. CHO-K1 KCNQ1, thallium flux FluxOR fluorescence; active compounds read high. B-score at 10 µM. actives 0.35% (n = 310,000). AID 2648, 2010;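 active means fluorescence ratio B-score, a plate-corrected score, at least three library SD, with initial intensity B-score within 5 SD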
#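 Test system: CHO-K1 cells stably expressing KCNQ1 / Medium: assay buffer / Also added: depolarizing K+/Tl+ stimulus, K2SO4 and Tl2SO4 each 12.5 mM in 5x stock / Incubation: 90 min dye loading and 20 min compound exposure, both at room temperature / Signal: thallium influx via FluxOR fluorescence, kinetic imaging / Evaluation: B score of baseline-normalized fluorescence ratio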
# KCNQ1 inh: inhibitors of human KCNQ1 channel, primary screen, cell-based, thallium flux, high-throughput | AID 2642, 2010 | actives 1.3% (n = 310,000) | CHO-K1 KCNQ1, FluxOR thallium flux fluorescence; active compounds read high | B-score at 10 µM | Potassium voltage-gated channel subfamily KQT member 1 (Homo sapiens), P51787;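 active means compounds whose thallium flux B-score, printed positive for inhibition, exceeds three library SD while starting fluorescence stays within three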;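 further: channel opened by potassium depolarization with thallium stimulus after 20 min compound exposure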
# KCC2 mod: KCC2 cotransporter modulators, thallium flux, primary screen, cell-based, HEK293 KCC2, FluoZin-2 fluorescence, MLSMR. actives 2.2% (n = 190,000). B-score of Tl+ flux slope (higher = more flux/activation; lower = inhibition) at 10 µM. Solute carrier family 12 member 5 (Homo sapiens), Q9H2X9. KCC2 cells, thallium flux FluoZin-2 fluorescence. AID 1456, 2008;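 active means thallium flux slope and its plate-corrected score both differing from the plate sample mean at a set confidence after two filtering rounds, in either direction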;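 further: slope of fluorescence scaled to starting intensity during 10 to 20 s after thallium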
# KCNK9 inh: KCNK9 potassium channel inhibitors, primary screen, HEK293 cells, thallium flux; Potassium channel subfamily K member 9 (Homo sapiens), Q9NPC2; FluxOR thallium flux fluorescence; active compounds read low; B-score at 10 µM; actives 1.2% (n = 310,000); AID 488922, 2010;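 active means ratio B-score over 3 SD below the library mean, with starting fluorescence within 5 SD of its mean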;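 further: negative B-score means less thallium flux so channel inhibition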
# hERG protect: hERG rescue from dofetilide block, primary screen, cell-based, CHO-hERG, FluxOR thallium flux, dofetilide IC70; Voltage-gated inwardly rectifying potassium channel KCNH2 (Homo sapiens), Q12809; dofetilide IC70 present; activation (rescue from dofetilide block), less the hit threshold, % at 10 µM; actives 0.51% (n = 310,000);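 active means activation above the mean of controls blocked by dofetilide plus 5 SD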;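 further: thallium influx through hERG after potassium depolarization seen as dye fluorescence rise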
# Target sequence (Q12809 whole entry, looked up): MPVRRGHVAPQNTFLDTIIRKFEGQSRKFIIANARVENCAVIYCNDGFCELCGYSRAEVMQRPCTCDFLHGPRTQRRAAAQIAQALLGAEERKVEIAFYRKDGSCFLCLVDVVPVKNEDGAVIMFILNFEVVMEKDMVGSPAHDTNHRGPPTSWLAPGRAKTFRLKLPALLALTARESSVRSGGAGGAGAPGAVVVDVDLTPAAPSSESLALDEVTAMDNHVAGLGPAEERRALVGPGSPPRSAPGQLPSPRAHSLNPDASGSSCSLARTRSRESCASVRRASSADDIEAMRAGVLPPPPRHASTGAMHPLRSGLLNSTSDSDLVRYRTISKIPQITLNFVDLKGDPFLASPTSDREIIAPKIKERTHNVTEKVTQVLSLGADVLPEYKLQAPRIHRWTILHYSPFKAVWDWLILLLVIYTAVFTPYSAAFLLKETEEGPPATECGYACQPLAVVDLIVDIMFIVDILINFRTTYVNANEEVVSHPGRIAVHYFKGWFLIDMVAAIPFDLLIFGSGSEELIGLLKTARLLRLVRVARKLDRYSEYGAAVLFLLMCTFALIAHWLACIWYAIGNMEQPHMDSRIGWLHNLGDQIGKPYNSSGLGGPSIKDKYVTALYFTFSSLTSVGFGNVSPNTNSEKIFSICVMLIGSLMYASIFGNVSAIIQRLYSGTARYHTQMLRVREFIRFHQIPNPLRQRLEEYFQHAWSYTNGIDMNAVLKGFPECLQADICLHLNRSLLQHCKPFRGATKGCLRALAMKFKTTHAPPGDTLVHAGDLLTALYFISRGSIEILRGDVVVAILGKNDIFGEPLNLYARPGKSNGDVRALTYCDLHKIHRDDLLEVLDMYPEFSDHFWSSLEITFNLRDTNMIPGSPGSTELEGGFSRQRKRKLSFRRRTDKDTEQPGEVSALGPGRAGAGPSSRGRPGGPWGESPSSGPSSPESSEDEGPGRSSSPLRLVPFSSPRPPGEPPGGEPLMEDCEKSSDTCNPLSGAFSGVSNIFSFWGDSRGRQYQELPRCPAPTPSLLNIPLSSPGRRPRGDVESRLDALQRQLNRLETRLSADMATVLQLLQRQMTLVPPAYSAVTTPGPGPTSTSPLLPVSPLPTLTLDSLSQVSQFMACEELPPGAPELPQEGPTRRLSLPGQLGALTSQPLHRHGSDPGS
# KCNK3 block: human KCNK3 channel inhibitors, primary screen, CHO cells, FluxOR thallium flux, B-score | actives 0.84% (n = 340,000) | Potassium channel subfamily K member 3 (Homo sapiens), O14649 | B-score at 10 µM | AID 602410, 2012 | FluxOR fluorescence; active compounds read low;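 active means B-score under library mean minus 4 SD, starting fluorescence ratio at most library mean plus 5 SD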;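 further: more negative B-score means stronger inhibition of thallium flux through KCNK3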
# KCNK3 confirm: retest of human KCNK3 channel inhibitors, confirmation, CHO cells, FluxOR thallium flux, triplicate | shares compounds with KCNK3 block | FluxOR fluorescence; 0% buffer, 100% carvedilol maximal block | ratio percent of control, % at 10 µM | actives 99% (n = 2,400);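 active means ratio percent of control, averaged over triplicates, above buffer control mean plus 5 SD, cut at about 64% in these data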;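 further: ratio is the fluorescence rise from min to max over baseline after thallium stimulus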
# KCNK3 uninduced: thallium flux inhibition in non-induced cells, primary screen, counter-screen for KCNK3 inhibitor project, cell-based, non-induced KCNK3 line, FluxOR thallium, triplicate; shares compounds with KCNK3 block; thallium flux ratio (lower = more inhibition) at 10 µM; non-induced KCNK3 parental cells; active compounds read low; actives 40% (n = 2,400);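 active means thallium flux ratio, averaged over three wells, more than 5 SD below the buffer control mean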;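 further: host cells are CHO cells without KCNK3 induction; ratio is peak minus trough fluorescence over baseline then normalized to buffer controls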
# The depositor's hits bear a star; i = inactive; nt = no result shown.
SMILES,KCNQ1 pot,KCNQ1 inh,KCC2 mod,KCNK9 inh,hERG protect,KCNK3 block,KCNK3 confirm,KCNK3 uninduced
CCOc1ccc(-c2nc(CSCC(=O)N3CCN(c4cccc(OC)c4)CC3)c(C)o2)cc1,i,i,nt,i,-15,-12*,138*,0.15*
C/C(=N\Nc1nc(N2CCCCC2)nc(N2CCOCC2)n1)c1ccccc1O,i,i,-0.089,i,-9,-9.1*,104*,i
COc1cccc(CN(C)C(=O)c2ccc(COc3ccc(Cl)cc3)cc2)c1OC,i,i,nt,i,-14,-11*,134*,0.15*
O=C(N/N=C/c1c[nH]c2ccc(Br)cc12)c1ccn(Cc2ccc(Cl)cc2Cl)n1,i,i,-0.0029,-7.2*,-12,-9.8*,79*,i
CNC(=O)COc1coc(CN2CCN(c3ccc(F)cc3)CC2)cc1=O,i,i,nt,i,-5,i,nt,nt
O=C(c1cc(-c2cccc(Cl)c2)on1)N1CCCCCC1,i,i,nt,i,-3,-10*,114*,i
Cc1cccc(-n2c(SCC(=O)Nc3nnc(C)s3)nnc2-c2ccoc2C)c1,i,i,-1.3,i,-3,-14*,66*,0.16*
CCOC(=O)c1c(C=O)c(C)n(Cc2ccc(Cl)cc2)c1C,i,i,-0.18,i,-13,i,nt,nt
C=CCn1c(SCC(=O)N2CCN(C(=O)c3ccco3)CC2)nc2sc(CC)cc2c1=O,i,i,-0.91,i,-16,-11*,120*,0.15*
Cc1ccc(C)c(S(=O)(=O)N2CCN(c3nc(-c4cccnc4)nc4ccccc34)CC2)c1,nt,nt,nt,nt,nt,i,nt,nt
O=C(O)c1cc([N+](=O)[O-])ccc1Oc1ccccc1,nt,nt,nt,nt,nt,i,nt,nt
CC(C)CN1CCC(CN2CCNC(=O)C2=O)CC1,nt,nt,nt,nt,nt,i,nt,nt
CN(C)C(CNc1ncccn1)c1ccccc1 (centres undefined),i,i,nt,i,-5,i,nt,nt
COC(=O)C1CCN(C(=O)COC(=O)c2cc(-c3ccccc3)nc3ccc(OC)cc23)CC1,nt,nt,nt,nt,nt,-12*,105*,i
CC(=O)Nc1ccc(NC(=O)Nc2cccc(Cl)c2)cc1,i,i,nt,i,-7,i,nt,nt
CN(C(=O)c1ccoc1)c1ccc2ccccc2c1,i,i,nt,i,-8,-10*,55*,i
O=C(CSc1nc(-c2ccccc2)nc2c1Cc1ccccc1O2)Nc1ccc(C(=O)O)cc1,nt,nt,-0.85,nt,nt,i,nt,nt
COc1ccccc1N(C)S(=O)(=O)c1ccc(C(=O)Nc2cccc(Br)c2)cc1,nt,nt,nt,nt,nt,-12*,125*,i
O=C1C[C@@H]2c3c(cccc3CN1Cc1ccc(Cl)cc1)C[C@@H](O)[C@H]2O,nt,nt,nt,nt,nt,i,nt,nt
CCN1C[C@@H]2[C@@H]3C(=O)N(Cc4ccccc4)C(=O)[C@@H]3[C@](Cc3ccccc3)(C1=O)N2C(=O)c1ccc(Cl)cc1,nt,nt,nt,nt,nt,i,nt,nt
O=C(CSc1ccc(Cl)cc1)N/N=C/c1ccc([N+](=O)[O-])o1,i,i,nt,i,-5,i,nt,nt
Cc1cc(C(=O)Cn2nnc3ccccc3c2=O)c(C)n1Cc1cccs1,i,i,-1.6,i,-2,-9.1*,111*,i
CC(=O)Nc1cccc(NC(=O)c2ccccc2OCc2ccccc2)c1,i,i,nt,i,-9,-10*,111*,i
Cc1nn(CCCC(=O)Nc2cc(Oc3ccccc3)cc([N+](=O)[O-])c2)c(C)c1[N+](=O)[O-],i,i,-0.18,i,-6,-8.8*,124*,0.14*
Cc1cc(O)ccc1N/C=C(\C#N)c1nc2ccccc2o1,i,i,1.4,i,-3,i,nt,nt
SMILES,KCNQ1 pot,KCNQ1 inh,KCC2 mod,KCNK9 inh,hERG protect,KCNK3 block,KCNK3 confirm,KCNK3 uninduced
C=CCn1c(Br)nc2c1c(=O)n(C)c(=O)n2C,i,i,nt,i,-7,i,nt,nt
CCOc1cc(C(=S)N2CCOCC2)ccc1OC(=O)c1ccccc1,i,i,nt,i,-8,-8.9*,92*,i
COc1ccc(Cl)c2sc(N3CCN(C(=O)c4ccco4)CC3)nc12,i,i,nt,i,-18,-10*,86*,i
Cc1ccc(Cl)cc1N1CCN(C(=O)C2CCC(=O)N(C3CCCCCC3)C2)CC1 (centres undefined),i,i,nt,i,-17,-11*,110*,i
CCN(CC)C(=O)Oc1nnc(SC(C)C)n1-c1ccc(Cl)cc1,i,i,-0.7,i,-10,-9.6*,86*,i
Cc1ccc(-c2cc(C(=O)N3CCCCC3)c3ccccc3n2)cc1C,i,i,nt,i,-16,-8.9*,85*,0.15*
CC(C)CNC(=O)c1cc2nc3c(c(C(F)(F)F)n2n1)CCc1ccccc1-3,i,i,nt,i,1,-17*,56*,i
N#Cc1nc(COc2ccccc2Cl)oc1NCc1ccc(F)cc1,i,i,nt,i,-11,i,nt,nt
COc1ccc(NC(=O)CN(C)C(=O)c2ccc(NS(=O)(=O)c3ccc(F)cc3)cc2)cc1,i,i,nt,i,-14,i,nt,nt
C=CCN(CC=C)CC(O)CN(c1cc([N+](=O)[O-])ccc1OC)S(=O)(=O)c1ccccc1 (centres undefined),i,i,-0.64,i,-8,i,nt,nt
O=C(/C=C/Nc1ccc(Oc2ccccc2Cl)cc1)c1ccco1,i,i,0.75,i,-9,-14*,107*,i
CCn1c2ccccc2c2nnc(SCc3ccccc3)nc21,i,i,-0.88,-6.6*,-13,-12*,106*,i
CCNc1c2c3c(cccc3n(C)c1=O)C(=O)c1ccccc1-2,i,i,i,i,-44,nt,nt,nt
CCCCCCNS(=O)(=O)c1ccc(Cl)s1,i,i,1.6,i,-5,-9.2*,94*,i

# Assay outcomes: PubChem BioAssay, several laboratories
